Source: ChEMBL document CHEMBL1125046, “Beta-lactam analogues of oxotremorine. 3- and 4-methyl-substituted 2-azetidinones” (J Med Chem, 1990)

Experiments:
[1] = biological target: Muscarinic acetylcholine receptor; assay: In vitro inhibition of binding of (-)-[3H]-NMS to Muscarinic acetylcholine receptor of rat cerebral cortex was determined; type: tissue-based
In short: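 Rat cerebral cortex (male Sprague-Dawley, 200–300 g) homogenised in 50 mM Na-K phosphate buffer, pH 7.4, then centrifuged and resuspended at 10 mg wet tissue/mL. Competition with 0.3 nM (–)-[3H]NMS for 30 min at 30 °C, followed by filtration. Nonspecific binding defined with 10 μM atropine. IC50 from a one-site nonlinear fit, converted to Ki by Cheng-Prusoff using NMS Kd 0.076 nM. Three experiments, each in triplicate.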

[2] = biological target: Muscarinic acetylcholine receptor; assay: Dissociation constant of the drug-Muscarinic acetylcholine receptor complex.; type: protein assay, Cavia porcellus
[3] = organism: Cavia porcellus; assay: Maximal contractile response as a percentage of that elicited by carbachol.; type: functional
In short: (§1)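 Isolated ileum contractions recorded isotonically at 1 g tension with a displacement transducer. Cumulative concentration-response curves built by raising agonist concentration stepwise by a factor of 2.15. Maximal response expressed as a percentage of the carbachol maximum.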

[4] = organism: Cavia porcellus; assay: In vitro muscarinic activity against guinea pig ileum was determined; type: functional; in short: as §1

SMILES	Ki [1] [µM]	Kd [2] [µM]	Emax [3]	EC50 [4] [µM]
O=C1CCCN1CC#CCN1CCCC1 [OXOTREMORINE]	0.83	0.93	100	0.035
CC1CC(=O)N(CC#CCN2CCCC2)C1 (configuration not stated)	5	10	0	–
O=C1CCN1CC#CCN1CCCC1	0.94	–	100	0.29
CC1CCC(=O)N1CC#CC[N+](C)(C)C (configuration not stated)	0.61	1.7	100	0.18
CC1CC(=O)N1CC#CCN(C)C (configuration not stated)	43	–	95	88
CC1CCC(=O)N1CC#CCN1CCCC1 (configuration not stated)	0.056	0.093	0	–
CC1CCC(=O)N1CC#CCN(C)C (configuration not stated)	2.2	4.3	102	0.91
CC1CCN(CC#CCN2CCCC2)C1=O (configuration not stated)	1.2	11.5	100	0.5
CC1CN(CC#CCN2CCCC2)C1=O (configuration not stated)	5.6	–	23	24
CC1CC(=O)N1CC#CCN1CCCC1 (configuration not stated)	0.99	1.7	0	–
CC1CC(=O)N1CC#CC[N+](C)(C)C (configuration not stated)	19.6	–	97	55
